Assay results taken from ChEMBL document CHEMBL1139014, “Stereochemical sensitivity of the human UDP-glucuronosyltransferases 2B7 and 2B17” (J Med Chem, 2006).
pIC50, pKi: −log10 of the molar value.

Key:
[1] = biological target: T1, UDP-glucuronosyltransferase 2B17 (Homo sapiens, UniProt O75795); assay: Non competitive inhibition of UGT2B17-catalyzed scopoletin glucuronidation; type: functional
T1 sequence (O75795 whole entry): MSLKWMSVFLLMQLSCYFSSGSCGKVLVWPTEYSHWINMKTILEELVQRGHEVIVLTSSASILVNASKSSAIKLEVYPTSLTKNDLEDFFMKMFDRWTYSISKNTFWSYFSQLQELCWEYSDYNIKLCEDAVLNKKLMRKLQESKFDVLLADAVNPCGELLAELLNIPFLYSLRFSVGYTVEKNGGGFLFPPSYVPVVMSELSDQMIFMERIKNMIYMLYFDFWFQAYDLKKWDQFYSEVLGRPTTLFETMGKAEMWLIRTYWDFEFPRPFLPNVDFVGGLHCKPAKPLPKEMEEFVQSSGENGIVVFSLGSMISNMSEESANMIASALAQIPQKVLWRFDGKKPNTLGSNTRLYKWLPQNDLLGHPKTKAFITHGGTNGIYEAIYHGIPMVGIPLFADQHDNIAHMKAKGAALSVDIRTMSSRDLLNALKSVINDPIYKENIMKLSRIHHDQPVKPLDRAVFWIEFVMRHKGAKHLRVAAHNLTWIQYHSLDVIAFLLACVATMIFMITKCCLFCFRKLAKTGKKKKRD
Procedure, shortened: (§1)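 His-tagged human UGT2B17 expressed in insect cells, 0.1 µg/µL, in 5.0 mM phosphate (pH 7.4) with 10 mM MgCl2 and 5.0 mM saccharic acid-1,4-lactone. Initial velocities were taken at scopoletin 100, 250, 500, 1000 and 2000 µM, with racemic inhibitors at three levels bracketing Kic estimated by Cheng-Prusoff. UDPGlcA (5.0 mM final) started the reaction after 5 min preincubation at 37 °C; run 15 min. Scopoletin glucuronide was measured by HPLC fluorescence. Inhibition mechanism was fitted by simultaneous nonlinear regression.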

[2] = biological target: T1, UDP-glucuronosyltransferase 2B17; assay: Competitive inhibition of UGT2B17-catalyzed scopoletin glucuronidation; type: functional; procedure, shortened: as §1
[3] = biological target: T2, UDP-glucuronosyltransferase 2B7 (Homo sapiens, UniProt P16662); assay: Competitive inhibition of UGT2B7-catalyzed scopoletin glucuronidation; type: functional
T2 sequence (P16662 whole entry): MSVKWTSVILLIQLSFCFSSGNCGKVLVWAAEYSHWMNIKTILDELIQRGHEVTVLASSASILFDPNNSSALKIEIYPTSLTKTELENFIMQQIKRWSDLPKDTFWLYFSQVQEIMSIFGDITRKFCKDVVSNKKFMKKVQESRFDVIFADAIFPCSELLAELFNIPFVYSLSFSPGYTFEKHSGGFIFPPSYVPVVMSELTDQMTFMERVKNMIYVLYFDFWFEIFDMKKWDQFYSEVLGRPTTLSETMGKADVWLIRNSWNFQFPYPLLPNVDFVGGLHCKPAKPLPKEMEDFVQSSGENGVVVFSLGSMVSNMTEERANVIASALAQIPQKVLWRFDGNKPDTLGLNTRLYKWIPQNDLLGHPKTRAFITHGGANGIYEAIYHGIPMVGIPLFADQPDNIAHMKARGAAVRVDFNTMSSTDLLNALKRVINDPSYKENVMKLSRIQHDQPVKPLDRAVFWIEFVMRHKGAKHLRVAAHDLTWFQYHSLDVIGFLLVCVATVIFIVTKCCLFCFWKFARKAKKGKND
Procedure, shortened: (§2)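 Recombinant human UGT2B7 from baculovirus-infected insect cells, 0.1 µg/µL, in 5.0 mM phosphate (pH 7.4), 10 mM MgCl2 and 5.0 mM saccharic acid-1,4-lactone. Racemates were tested at three concentrations bracketing Kic estimated by Cheng-Prusoff. Scopoletin was 100–2000 µM. After 5 min preincubation at 37 °C, 5.0 mM UDPGlcA was added and the reaction ran 15 min. Glucuronide was read by HPLC fluorescence (ex 335/em 455 nm). Mechanism came from simultaneous nonlinear regression.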

[4] = biological target: T2, UDP-glucuronosyltransferase 2B7; assay: Non competitive inhibition of UGT2B7-catalyzed scopoletin glucuronidation; type: functional; procedure, shortened: as §2
[5] = biological target: T2, UDP-glucuronosyltransferase 2B7; assay: (§3) Inhibition of UGT2B7
UGT2B7 = biological target: T3, UGT2B7 (Homo sapiens, UniProt P16662); assay: as §3; conditions: human; read-out: Imax
T3 sequence (P16662 whole entry): T2 sequence (P16662 whole entry)

[6] = biological target: T1, UDP-glucuronosyltransferase 2B17; assay: (§4) Inhibition of UGT2B17
Procedure, shortened: (§5)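 IC50 against UGT2B17-catalyzed glucuronidation of scopoletin, using His-tagged enzyme from insect cells at 0.1 µg/µL. Scopoletin was 300 µM (its Km) with inhibitor at 10–1000 µM. For poorly soluble aliphatic alcohols, inhibitor was 5–100 µM and scopoletin 50 µM. Buffer was 5.0 mM phosphate pH 7.4 with MgCl2 and saccharic lactone. UDPGlcA 5.0 mM; 15 min at 37 °C. Scopoletin glucuronide was read by HPLC fluorescence and fitted to the two-parameter Hill equation.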

UGT2B17 = biological target: T4, UGT2B17 (Homo sapiens, UniProt O75795); assay: as §4; conditions: human; read-out: Imax; procedure, shortened: as §5
T4 sequence (O75795 whole entry): T1 sequence (O75795 whole entry)

| Structure (SMILES) | pKi [1] | pKi [2] | pKi [3] | pKi [4] | pIC50 [5] | Emax (UGT2B7) | pIC50 [6] | Emax (UGT2B17) |
| --- | --- | --- | --- | --- | --- | --- | --- | --- |
| Cc1ccc2c(c1)C(O)CC2 (racemic) | 2.84 | 3.37 | 3.52 | 3.20 | – | – | – | – |
| O[C@H]1CCc2ccccc21 | – | – | – | – | 3.29 | 67.3% | 3.26 | 63.4% |
| Cc1cccc2c1CC[C@@H]2O | – | – | – | – | 3.75 | 86.4% | 3.22 | 61.7% |
| O=[N+]([O-])c1ccc2c(c1)[C@@H](O)CCC2 | – | – | – | – | 3.19 | 62.5% | 3.52 | 77.4% |
| COc1ccc2c(c1)[C@@H](O)CCC2 | – | – | – | – | 3.45 | 77.2% | 3.67 | 80.4% |
| O=[N+]([O-])c1ccc2c(c1)[C@H](O)CCC2 (racemic) | – | – | – | – | 3.22 | 61.9% | 3.66 | 83.5% |
| C[C@@H](O)c1ccc2ccccc2c1 | – | – | – | – | – | – | 3.24 | 16.7% |
| Cc1ccc2c(c1)[C@@H](O)CC2 | – | – | – | – | 3.27 | 64.4% | 3.14 | 58.3% |
| Cc1ccc2c(c1)C(O)CCO2 (racemic) | 3.22 | 3.70 | 3.95 | 3.59 | – | – | – | – |
| COc1ccc2c(c1)[C@H](O)CCC2 (racemic) | – | – | – | – | 3.55 | 80.4% | 3.79 | 84.7% |
| C[C@@H](O)c1c2ccccc2cc2ccccc12 | – | – | – | – | 3.46 | 19.8% | 3.15 | 13.1% |
| Cc1ccc2c(c1)[C@H](O)CC2 (racemic) | – | – | – | – | 3.40 | 71.2% | 3.31 | 69.6% |
| O[C@@H]1CCc2ccccc21 | – | – | – | – | 3.56 | 77.1% | 3.29 | 65.3% |
| COc1cccc2c1CCC[C@@H]2O | – | – | – | – | 3.52 | 80.2% | 3.88 | 89.1% |
| O[C@H]1CCCc2ccccc21 | – | – | – | – | 3.31 | 67.8% | 3.43 | 76.1% |
| C[C@H](O)c1cccc2ccccc12 (racemic) | – | – | – | – | 3.67 | 31.8% | 3.27 | 14.3% |
| C[C@H](O)c1c2ccccc2cc2ccccc12 (racemic) | – | – | – | – | 3.27 | 17.7% | 3.22 | 11.1% |
| C[C@@H](O)c1cccc2ccccc12 | – | – | – | – | 3.89 | 41.9% | 3.41 | 18.9% |
| C[C@H](O)c1ccc2ccccc2c1 (racemic) | – | – | – | – | – | – | 3.18 | 9.12% |
| Cc1cccc2c1CC[C@H]2O (racemic) | – | – | – | – | 3.50 | 76% | 3.17 | 60.1% |
| Cc1cc(C)c2c(c1)[C@H](O)CCC2 (racemic) | – | – | – | – | 3.80 | 85.7% | 3.84 | 87.8% |
| Cc1ccc2c(c1)[C@H](O)CCO2 | – | – | – | – | 3.65 | 83.5% | 3.44 | 72.6% |
| O[C@H]1CCOc2ccccc21 (racemic) | – | – | – | – | 3.29 | 68.7% | 3.50 | 74.8% |
| Cc1cc(C)c2c(c1)C(O)CCC2 (racemic) | 3.72 | 4.24 | 4.00 | 3.72 | – | – | – | – |
| O[C@@H]1CCCc2ccccc21 | – | – | – | – | 3.47 | 73.6% | 3.62 | 78.8% |
| Cc1cc(C)c2c(c1)[C@@H](O)CCC2 | – | – | – | – | 3.78 | 83.5% | 4.01 | 90.5% |
| COc1cccc2c1CCC[C@H]2O (racemic) | – | – | – | – | 3.44 | 76.5% | 3.95 | 88.9% |
| Cc1ccc2c(c1)[C@@H](O)CCO2 (racemic) | – | – | – | – | 3.74 | 85% | 3.49 | 75.3% |
| O[C@@H]1CCOc2ccccc21 | – | – | – | – | 3.29 | 65.8% | 3.35 | 69.3% |
